# Measured values reported in the M2OR odorant receptor database.
# Changes are numbered by the printed parent chain.
# Assays:
# Conditions in all cases: stereoisomer not certain
# [1] = target: T1, OR1D2 (Homo sapiens) (UniProt P34982)
# T1 sequence (whole entry): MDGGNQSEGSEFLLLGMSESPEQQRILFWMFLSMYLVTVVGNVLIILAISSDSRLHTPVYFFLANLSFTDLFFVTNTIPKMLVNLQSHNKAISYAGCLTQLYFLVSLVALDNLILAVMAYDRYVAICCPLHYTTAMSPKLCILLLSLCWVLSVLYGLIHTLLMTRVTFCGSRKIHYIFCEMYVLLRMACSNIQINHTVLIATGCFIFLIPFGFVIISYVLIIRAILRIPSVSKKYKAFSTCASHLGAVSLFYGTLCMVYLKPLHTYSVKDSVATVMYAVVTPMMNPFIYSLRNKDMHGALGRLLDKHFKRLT
# Method in brief: (§1)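 Each entry records the cell line, G-protein, co-transfected protein and tags used. Methods varied with the source, often transient luciferase assays in mammalian cell lines. A receptor–molecule pair is called responsive (active) if the original authors judged its signal statistically different from baseline and non-responsive (inactive) otherwise.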
# [2] = tested on: OR1D2
# Method in brief: as §1
# Target sequence in this assay (as listed by the source): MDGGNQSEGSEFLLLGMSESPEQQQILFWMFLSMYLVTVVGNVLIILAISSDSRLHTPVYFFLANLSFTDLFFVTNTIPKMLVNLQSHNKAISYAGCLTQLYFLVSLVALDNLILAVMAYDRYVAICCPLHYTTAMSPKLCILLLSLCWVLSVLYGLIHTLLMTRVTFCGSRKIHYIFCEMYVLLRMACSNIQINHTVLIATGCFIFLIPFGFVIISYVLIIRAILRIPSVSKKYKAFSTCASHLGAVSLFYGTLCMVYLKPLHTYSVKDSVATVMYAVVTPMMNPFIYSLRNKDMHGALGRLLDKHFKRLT
# [3] = tested on: OR1D2; remark: listed apart in the source
# Method in brief: as §1
# Target sequence in this assay (as listed by the source): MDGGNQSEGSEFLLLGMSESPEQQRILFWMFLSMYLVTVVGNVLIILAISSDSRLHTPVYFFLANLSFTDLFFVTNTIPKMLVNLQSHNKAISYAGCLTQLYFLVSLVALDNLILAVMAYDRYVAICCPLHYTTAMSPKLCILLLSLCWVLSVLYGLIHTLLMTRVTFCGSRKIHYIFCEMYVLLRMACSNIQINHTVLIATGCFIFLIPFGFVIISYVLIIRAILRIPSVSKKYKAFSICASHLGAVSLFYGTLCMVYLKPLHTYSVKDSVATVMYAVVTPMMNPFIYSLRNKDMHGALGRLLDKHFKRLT
# [4] = tested on: OR1D2; remark: listed apart in the source
# Method in brief: as §1
# Target sequence in this assay (as listed by the source): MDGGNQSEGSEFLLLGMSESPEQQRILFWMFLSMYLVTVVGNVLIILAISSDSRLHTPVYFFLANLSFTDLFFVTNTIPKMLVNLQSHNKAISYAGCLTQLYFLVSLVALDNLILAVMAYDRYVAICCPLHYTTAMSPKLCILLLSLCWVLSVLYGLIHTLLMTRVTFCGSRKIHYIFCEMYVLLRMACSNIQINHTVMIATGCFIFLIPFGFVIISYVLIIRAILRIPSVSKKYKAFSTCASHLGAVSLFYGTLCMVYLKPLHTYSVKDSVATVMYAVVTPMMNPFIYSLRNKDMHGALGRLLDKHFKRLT
# [5] = tested on: OR1D2; remark: listed apart in the source
# Method in brief: as §1
# Target sequence in this assay (as listed by the source): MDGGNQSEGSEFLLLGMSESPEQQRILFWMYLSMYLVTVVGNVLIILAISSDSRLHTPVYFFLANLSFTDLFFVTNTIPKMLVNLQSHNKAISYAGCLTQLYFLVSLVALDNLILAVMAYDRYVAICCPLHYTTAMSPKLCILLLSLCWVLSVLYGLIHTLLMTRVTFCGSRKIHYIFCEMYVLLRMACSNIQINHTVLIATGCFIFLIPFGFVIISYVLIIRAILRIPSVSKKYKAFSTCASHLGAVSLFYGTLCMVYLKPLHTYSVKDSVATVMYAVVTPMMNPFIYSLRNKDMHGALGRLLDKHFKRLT
# [6] = tested on: T2, OR1B1
# T2 sequence (whole entry): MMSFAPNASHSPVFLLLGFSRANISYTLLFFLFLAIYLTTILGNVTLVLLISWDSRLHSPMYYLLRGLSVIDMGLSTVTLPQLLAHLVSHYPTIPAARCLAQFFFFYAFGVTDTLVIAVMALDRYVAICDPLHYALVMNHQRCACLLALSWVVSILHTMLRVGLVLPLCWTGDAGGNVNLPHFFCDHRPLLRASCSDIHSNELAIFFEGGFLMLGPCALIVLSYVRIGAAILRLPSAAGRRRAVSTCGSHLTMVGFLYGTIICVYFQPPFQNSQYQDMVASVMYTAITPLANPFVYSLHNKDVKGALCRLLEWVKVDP
# Method in brief: as §1
# [7] = target: T3, OR1C1 (Homo sapiens) (UniProt Q15619)
# T3 sequence (whole entry): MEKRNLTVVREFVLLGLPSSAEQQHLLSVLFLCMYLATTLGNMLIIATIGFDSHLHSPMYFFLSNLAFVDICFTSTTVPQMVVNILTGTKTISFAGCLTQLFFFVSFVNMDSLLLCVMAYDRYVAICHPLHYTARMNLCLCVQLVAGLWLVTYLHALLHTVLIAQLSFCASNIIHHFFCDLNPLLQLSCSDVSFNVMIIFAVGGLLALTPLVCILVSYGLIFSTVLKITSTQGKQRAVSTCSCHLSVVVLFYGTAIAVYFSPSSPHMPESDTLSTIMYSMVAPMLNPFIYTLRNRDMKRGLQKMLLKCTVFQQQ
# Method in brief: as §1
# [8] = target: T4, OR1D5 (Homo sapiens) (UniProt P58170)
# T4 sequence (whole entry): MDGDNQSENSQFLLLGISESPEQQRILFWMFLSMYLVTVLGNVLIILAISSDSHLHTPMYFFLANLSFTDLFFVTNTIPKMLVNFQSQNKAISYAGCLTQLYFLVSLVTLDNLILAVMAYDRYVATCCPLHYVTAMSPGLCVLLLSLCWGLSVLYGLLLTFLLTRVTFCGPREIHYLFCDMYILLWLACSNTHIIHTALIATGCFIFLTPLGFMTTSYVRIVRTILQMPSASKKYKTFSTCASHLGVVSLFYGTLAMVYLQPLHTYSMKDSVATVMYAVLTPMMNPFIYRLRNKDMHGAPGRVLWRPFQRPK
# Method in brief: as §1
# [9] = target: T5, OR1E1 (Homo sapiens) (UniProt P30953)
# T5 sequence (whole entry): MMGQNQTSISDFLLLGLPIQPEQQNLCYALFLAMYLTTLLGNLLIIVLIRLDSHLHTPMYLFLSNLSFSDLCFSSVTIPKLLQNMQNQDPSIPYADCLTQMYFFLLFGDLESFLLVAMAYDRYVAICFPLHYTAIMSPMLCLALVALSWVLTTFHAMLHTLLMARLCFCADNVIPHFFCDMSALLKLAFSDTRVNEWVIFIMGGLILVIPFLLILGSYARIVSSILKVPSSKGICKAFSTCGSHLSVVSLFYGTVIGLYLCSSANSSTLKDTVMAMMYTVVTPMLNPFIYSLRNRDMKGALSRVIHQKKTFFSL
# Method in brief: as §1
# [10] = target: T6, OR1E2 (Homo sapiens) (UniProt P47887)
# T6 sequence (whole entry): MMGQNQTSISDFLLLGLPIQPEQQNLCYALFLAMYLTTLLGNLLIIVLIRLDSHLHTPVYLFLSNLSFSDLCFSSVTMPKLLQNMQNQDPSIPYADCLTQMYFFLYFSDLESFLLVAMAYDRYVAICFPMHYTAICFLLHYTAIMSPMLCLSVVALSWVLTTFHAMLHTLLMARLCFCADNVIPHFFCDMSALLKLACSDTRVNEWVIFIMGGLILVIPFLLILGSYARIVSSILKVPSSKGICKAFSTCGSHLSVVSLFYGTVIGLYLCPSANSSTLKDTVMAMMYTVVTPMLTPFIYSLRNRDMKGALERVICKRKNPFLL
# Method in brief: as §1
# [11] = tested on: T7, OR1E2
# T7 sequence (whole entry): T6 sequence (whole entry) with C27R
# Method in brief: as §1
# [12] = target: T8, OR1F1 (Homo sapiens) (UniProt O43749)
# T8 sequence (whole entry): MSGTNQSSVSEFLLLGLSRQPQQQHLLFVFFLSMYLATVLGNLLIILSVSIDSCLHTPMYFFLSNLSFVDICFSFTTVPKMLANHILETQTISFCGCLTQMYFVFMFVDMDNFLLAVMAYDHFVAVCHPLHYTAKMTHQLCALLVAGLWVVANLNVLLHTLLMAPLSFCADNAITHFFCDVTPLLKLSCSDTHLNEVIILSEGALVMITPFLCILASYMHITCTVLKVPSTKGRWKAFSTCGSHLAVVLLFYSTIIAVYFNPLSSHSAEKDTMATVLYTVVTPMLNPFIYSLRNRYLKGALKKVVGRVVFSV
# Method in brief: as §1
# [13] = target: T9, OR1D4 (Homo sapiens) (UniProt P47884)
# T9 sequence (whole entry): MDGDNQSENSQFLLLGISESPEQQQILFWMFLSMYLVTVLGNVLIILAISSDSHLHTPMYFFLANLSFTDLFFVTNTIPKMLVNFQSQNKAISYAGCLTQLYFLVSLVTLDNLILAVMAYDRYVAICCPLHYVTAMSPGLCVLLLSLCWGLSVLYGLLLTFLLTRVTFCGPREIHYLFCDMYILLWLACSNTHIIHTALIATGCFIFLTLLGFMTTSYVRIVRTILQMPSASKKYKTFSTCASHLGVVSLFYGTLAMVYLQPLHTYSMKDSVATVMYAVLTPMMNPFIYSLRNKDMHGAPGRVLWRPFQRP
# Method in brief: as §1
smiles,measurement,setting,value
CC(C=O)Cc1ccc(C(C)(C)C)cc1 (centres undefined),odorant receptor agonist call,[1],inactive
same,odorant receptor agonist call,[2],inactive
same,odorant receptor agonist call,[3],inactive
same,odorant receptor agonist call,[4],inactive
same,odorant receptor agonist call,[5],inactive
O=CCCc1ccccc1,odorant receptor agonist call,[1],active
CC1=NC(C)C(C)S1 (centres undefined),odorant receptor agonist call,[6],inactive
same,odorant receptor agonist call,[7],inactive
same,odorant receptor agonist call,[1],inactive
same,odorant receptor agonist call,[8],inactive
same,odorant receptor agonist call,[9],inactive
same,odorant receptor agonist call,[10],inactive
same,odorant receptor agonist call,[11],inactive
same,odorant receptor agonist call,[12],inactive
CC(CCO)c1ccccc1 (centres undefined),odorant receptor agonist call,[1],inactive
CC(C)c1ccccc1,odorant receptor agonist call,[1],inactive
O=c1ccc2ccccc2o1,odorant receptor agonist call,[7],active
CCCCCC(S)C(C)CO (centres undefined),odorant receptor agonist call,[6],inactive
same,odorant receptor agonist call,[7],inactive
same,odorant receptor agonist call,[1],inactive
same,odorant receptor agonist call,[13],inactive
same,odorant receptor agonist call,[8],inactive
same,odorant receptor agonist call,[9],inactive
same,odorant receptor agonist call,[10],inactive
same,odorant receptor agonist call,[12],inactive
COc1ccc(CC(C)C=O)cc1 (centres undefined),odorant receptor agonist call,[1],active
CCCCC(S)C(C)CO (centres undefined),odorant receptor agonist call,[6],inactive
same,odorant receptor agonist call,[7],inactive
same,odorant receptor agonist call,[1],inactive
same,odorant receptor agonist call,[13],inactive
same,odorant receptor agonist call,[8],inactive
same,odorant receptor agonist call,[9],inactive
same,odorant receptor agonist call,[10],inactive
same,odorant receptor agonist call,[12],inactive
